Experimental data taken from publication PMC7115506 (European Journal of Medicinal Chemistry, 2018).

Assays:
[1] = system: human leukemia K562 cells; test: MTT cytotoxic activity assay, K562; type: cell-based; conditions: for enhancement of potency compared to that of 2d: ratio to 2d, K562; for IC50: read-out: IC50 K562, MTT, 48 h
Procedure, shortened: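 K562 cells at 5 × 10^4 cells/ml were plated for 2 h, then exposed to test compound at 10–100,000 nM for 48 h. MTT (5 mg/mL stock) was added for a further 4 h and read on a plate reader. DMSO-treated controls were set as 100% viability. IC50 came from nonlinear regression over three independent assays.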

HepG2 cells [2] = test: Wound healing assay; type: cell-based, human; conditions: 48 h, DMSO 184.89 μm
HUVEC cells = test: Tube forming assay on Matrigel; type: cell-based, human; conditions: 10 nM, 30 nM, 100 nM; 12 h
K562 cells [3] = test: Morphological changes by microscopy; type: cell-based, human; conditions: 30 nM
Procedure, shortened: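 K562 cells were kept in RPMI-1640 with 10% FBS, 2.05 mM glutamine and 1% penicillin/streptomycin at 37 °C and 5% CO2. They were exposed to test compound at 30 nM, and morphology was compared with DMSO-treated cells.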

HepG2 cells [4] = test: Transwell assay; type: cell-based, human; conditions: 10 nM, 30 nM, 100 nM; 24 h
K562 cells [5] = test: Flow cytometric analysis of apoptosis; type: cell-based, human; conditions: 30 nM; 48 h
Procedure, shortened: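 K562 cells (RPMI-1640, 10% FBS) were seeded in six-well plates and given DMSO or test compound at 30 or 300 nM for 0, 6, 12, 24 and 48 h. Cells were washed twice in ice-cold PBS, resuspended in binding buffer, then stained with Annexin V-FITC (10 min) and PI at 50 μg/mL (10 min) at room temperature in the dark. Flow cytometry with quadrant statistics.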

liver cancer HepG2 cells = test: MTT cytotoxic activity assay, HepG2; type: cell-based, human; conditions: read-out: IC50 HepG2

| Compound | enhancement of potency compared to that of 2d [1] | IC50 [1] | IC50 (liver cancer HepG2 cells) | further results |
| --- | --- | --- | --- | --- |
| COc1ccc(CN2C(=O)C(=O)c3cc(-c4ccc(C(C)(C)C)cc4)ccc32)cc1 [compound 4e, 5-(4-(tert-butyl)phenyl)-1-(4-methoxybenzyl)indoline-2,3-dione] | – | – | – | drop of cytotoxic activity from that of 4k ([1]; ratio to 4k): 15 folds |
| COc1ccc(-c2ccc3c(c2)C(=O)C(=O)N3Cc2ccccc2OC)cc1 [2o, 1-(2-methoxybenzyl)-5-(4-methoxyphenyl)indoline-2,3-dione] | 8–25 folds | – | – | – |
| COc1ccc(CN2C(=O)C(=O)c3cc(-c4ccc(OC)cc4)ccc32)cc1 [compound 2m, 1-(4-methoxybenzyl)-5-(4-methoxyphenyl)indoline-2,3-dione] | 8–25 folds | – | – | The distance of migration (HepG2 cells [2]; 10 nM): 162.89 μm; The distance of migration (HepG2 cells [2]; 30 nM): 135.22 μm; The distance of migration (HepG2 cells [2]; 100 nM): 96.24 μm; effect on tube formation of HUVEC cells (HUVEC cells): could inhibit the angiogenesis of HUVEC cells and have a dose-dependent inhibitory effect; morphological change: elongated cells (G2/M arrest morphology) (K562 cells [3]; 6 h, vs DMSO-treated cells): elongated cells increased significantly; morphological change: apoptotic cells (K562 cells [3]; 24 h): apoptotic cells were clearly observed; effect on HepG2 cells migration (transwell) (HepG2 cells [4]): could inhibit the HepG2 cells migration and have a dose-dependent inhibitory effect; apoptotic rate of K562 cells (K562 cells [5]): 43.4% |
| 1-(4-methoxybenzyl)-5-(thiophen-3-yl)indoline-2,3-dione [compound 4r] | – | 80 ± 40 nM | 3670 ± 1400 nM | – |
| COc1ccc(-c2ccc3c(c2)C(=O)C(=O)N3Cc2ccc3c(c2)OCO3)cc1 [2v, 1-(benzo[d] [1, 3]dioxol-5-ylmethyl)-5-(4-methoxyphenyl)indoline-2,3-dione] | 8–25 folds | – | – | – |
| 1-(3,5-dimethylbenzyl)-5-(4-methoxyphenyl)indoline-2,3-dione [2p] | – | 140 ± 30 nM | 410 ± 30 nM | – |
| COc1ccc(-c2ccc3c(c2)C(=O)C(=O)N3Cc2ccc(OC)c(OC)c2)cc1 [2q, 1-(3,4-dimethoxybenzyl)-5-(4-methoxyphenyl)indoline-2,3-dione] | 8–25 folds | – | – | – |
| (Z)-ethyl 2-(1-(4-methoxybenzyl)-5-(4-methoxyphenyl)-2-oxoindolin-3-ylidene)acetate [5d] | – | 1240 ± 540 nM | 3390 ± 270 nM | – |
| (Z)-methyl 2-(1-(4-methoxybenzyl)-5-(4-methoxyphenyl)-2-oxoindolin-3-ylidene)acetate [5e] | – | 1900 ± 140 nM | 4730 ± 1240 nM | – |
